Test results as given in ChEMBL document CHEMBL1914377, “Preliminary finding on a new calcium channel entry blocker chemotype: 5,6-diamino-4-hydroxy-2-mercaptopyrimidine derivatives” (J Med Chem, 2011).

How the values were obtained:
Aorta [1] = assay: Vasorelaxant activity in guinea pig K+-depolarized guinea pig aortic strip assessed as inhibition of calcium-induced contraction at 5 x 10^-5 M relative to control; assay type: functional; conditions: Cavia porcellus
[2] = Cardiovascular activity in guinea pig spontaneously beating right atrium assessed as negative chronotropic activity by measuring decrease of atrial rate at 10^-4 M relative to control; assay type: functional; conditions: Cavia porcellus, Cardiac atrium
[3] = Cardiovascular activity in guinea pig left atrium assessed as negative inotropic activity by measuring decrease of 1 Hz-induced tension; assay type: functional, tissue-based; conditions: Cavia porcellus, Cardiac atrium
How it was run: (§1)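 Log concentration–response curves fitted by probit analysis (Litchfield and Wilcoxon), n = 4–7. They were not calculated when the maximum effect was below 50%.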

[4] = Cardiovascular activity in guinea pig left atrium assessed as negative inotropic activity by measuring decrease of 1 Hz-induced tension at 10^-4 M relative to control; assay type: functional; conditions: Cavia porcellus, Cardiac atrium
[5] = Cardiovascular activity in guinea pig left atrium assessed as negative inotropic activity by measuring decrease of 1 Hz-induced tension at 10^-5 M relative to control; assay type: functional; conditions: Cavia porcellus, Cardiac atrium
Aorta [6] = assay: Vasorelaxant activity in guinea pig K+-depolarized guinea pig aortic strip assessed as inhibition of calcium-induced contraction at 10^-4 M relative to control; assay type: functional; conditions: Cavia porcellus
CHO = assay: Inhibition of L-type alpha9beta3alpha2/gamma4 calcium channel expressed in CHO cells using Ba2+ as charge carrier at 10 uM by patch clamp electrophysiological assay relative to control; assay type: cell-based
How it was run: (§2)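 Whole-cell patch clamp with Ba2+ currents. L-type current was recorded in transfected CHO cells and T-type current in TT cells, whose only voltage-gated Ca2+ currents are T-type. The read-out was percent decrease in peak current, comparing the mean of five consecutive steady-state sweeps in control and in drug. Results are mean ± SEM, n = 5–7 cells per group.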

[7] = Vasorelaxant activity in guinea pig K+-depolarized guinea pig longitudinal smooth muscle assessed as inhibition of calcium-induced contraction; assay type: functional, Cavia porcellus
[8] = Cardiovascular activity in guinea pig spontaneously beating right atrium assessed as negative chronotropic activity by measuring decrease of atrial rate at 5 x 10^-5 M relative to control; assay type: functional; conditions: Cavia porcellus, Cardiac atrium
[9] = Vasorelaxant activity in guinea pig K+-depolarized guinea pig longitudinal smooth muscle assessed as inhibition of calcium-induced contraction at 5 x 10^-5 M relative to control; assay type: functional; conditions: Cavia porcellus
How it was run: (§3)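 Guinea-pig longitudinal smooth muscle depolarized with K+ (80 mM). Percent inhibition of calcium-induced contraction was measured at single concentrations of 10^-4 M, 5 × 10^-5 M or 10^-5 M. Results are mean ± SEM.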

TT = assay: Inhibition of T-type calcium channel expressed in human TT cells using Ba2+ as charge carrier at 10 uM by patch clamp electrophysiological assay relative to control; assay type: cell-based; how it was run: as §2
[10] = Vasorelaxant activity in guinea pig K+-depolarized guinea pig longitudinal smooth muscle assessed as inhibition of calcium-induced contraction at 10^-4 M relative to control; assay type: functional; conditions: Cavia porcellus; how it was run: as §3
[11] = Cardiovascular activity in guinea pig spontaneously beating right atrium assessed as negative chronotropic activity by measuring decrease of atrial rate; assay type: functional; conditions: Cavia porcellus, Cardiac atrium; how it was run: as §1
[12] = Cardiovascular activity in guinea pig left atrium assessed as negative inotropic activity by measuring decrease of 1 Hz-induced tension in presence of adenosine A1 receptor antagonist DPCPX; assay type: functional, tissue-based; conditions: Cavia porcellus, Cardiac atrium
How it was run: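 Negative inotropic concentration–response determined in the presence of the A1 antagonist DPCPX at 1 μM.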

[13] = Cardiovascular activity in guinea pig left atrium assessed as negative inotropic activity by measuring decrease of 1 Hz-induced tension at 5 x 10^-5 M relative to control; assay type: functional; conditions: Cavia porcellus, Cardiac atrium
Aorta [14] = assay: Vasorelaxant activity in guinea pig K+-depolarized guinea pig aortic strip assessed as inhibition of calcium-induced contraction; assay type: functional, tissue-based; conditions: Cavia porcellus; how it was run: as §1
[15] = Cardiovascular activity in guinea pig spontaneously beating right atrium assessed as negative chronotropic activity by measuring decrease of atrial rate at 10^-5 M relative to control; assay type: functional; conditions: Cavia porcellus, Cardiac atrium
[16] = Cardiovascular activity in guinea pig left atrium assessed as negative inotropic activity by measuring decrease of 1 Hz-induced tension at 5 x 10^-6 M relative to control; assay type: functional; conditions: Cavia porcellus, Cardiac atrium
[17] = Vasorelaxant activity in guinea pig K+-depolarized guinea pig longitudinal smooth muscle assessed as inhibition of calcium-induced contraction at 10^-5 M relative to control; assay type: functional; conditions: Cavia porcellus; how it was run: as §3

Row | IC50 [7] [µM] | Compound | inhibition at 100 µM [2] [%] | EC50 [3] [µM] | inhibition at 100 µM [4] [%] | inhibition at 10 µM [5] [%] | inhibition at 100 µM (Aorta [6]) [%] | inhibition (CHO) [%] | inhibition (TT) [%] | other results
1 |  | CCOc1nc(SCc2ccccc2)nc(N)c1N(Cc1ccccc1)Cc1ccccc1 | 33 | 1.49 | 62 |  |  |  |  | inhibition at 50 µM (Aorta [1]): 2%
2 |  | CCOc1nc(SCc2ccccc2)nc(NC(C)=O)c1N(Cc1ccccc1)Cc1ccccc1 | 44 | 0.27 |  | 64 |  |  |  | inhibition at 50 µM (Aorta [1]): 20%
3 | 3.39 | CCCSc1nc(N)c(N(CCC)CCC)c(=O)n1CC |  | 0.6 |  | 56 | 28 | 54 | 35.3 | inhibition at 50 µM [8]: 22%; inhibition [9]: 93%
4 |  | COCCSc1nc(NC(C)=O)c(N(CCOC)CCOC)c(=O)[nH]1 |  | 0.96 | 90 |  | 2 |  |  | inhibition at 50 µM [8]: 6%
5 | 2.91 | CCn1c(SCc2ccccc2)nc(N)c(N(Cc2ccccc2)Cc2ccccc2)c1=O | 63 | 0.45 | 56 |  | 7 | 60.7 | 11.9 | inhibition [10]: 94%; EC30 [11]: 18.1 µM; EC50 [12]: 0.5 µM
6 | 10.7 | CCCSc1nc(N)c(N(CCC)CCC)c(OCC)n1 | 27 | 0.15 |  | 68 | 16 |  |  | inhibition [10]: 83%
7 |  | Nc1nc(SCc2ccccc2)[nH]c(=O)c1N(Cc1ccccc1)Cc1ccccc1 | 80 | 3.16 | 60 |  |  |  |  | inhibition at 50 µM (Aorta [1]): 2%; EC30 [11]: 8.63 µM
8 |  | CCOc1nc(SCCOC)nc(N)c1N(CCOC)CCOC | 45 | 0.31 |  |  | 22 |  |  | inhibition at 50 µM [13]: 79%
9 | 13.9 | CCCSc1nc(N)c(N(CCC)CCC)c(=O)[nH]1 |  | 1.96 | 87 |  | 54 |  |  | inhibition at 50 µM [8]: 39%; inhibition [9]: 87%; IC50 (Aorta [14]): 14.9 µM
10 | 21.5 | CCn1c(SCCOC)nc(N)c(N(CCOC)CCOC)c1=O | 11 | 0.23 |  | 76 | 33 | 52 | 24.7 | inhibition [10]: 60%
11 |  | CCOc1nc(SCCOC)nc(NC(C)=O)c1N(CCOC)CCOC | 3 | 0.62 |  | 80 | 10 |  |  | 
12 |  | CCCSc1nc(NC(C)=O)c(N(CCC)CCC)c(OCC)n1 |  | 1 |  |  | 23 |  |  | inhibition at 50 µM [13]: 71%; inhibition at 10 µM [15]: 2%
13 |  | CCCSc1nc(NC(C)=O)c(N(CCC)CCC)c(=O)[nH]1 |  | 0.28 |  |  | 30 |  |  | inhibition at 5 µM [16]: 62%; inhibition at 10 µM [15]: 7%
14 |  | CC(=O)Nc1nc(SCc2ccccc2)[nH]c(=O)c1N(Cc1ccccc1)Cc1ccccc1 | 95 | 1.41 | 90 |  | 31 |  |  | EC30 [11]: 6.79 µM
15 |  | COCCSc1nc(N)c(N(CCOC)CCOC)c(=O)[nH]1 |  | 0.34 |  | 93 | 10 |  |  | inhibition at 10 µM [15]: 13%
16 | 1.48 | CCn1c(SCc2ccccc2)nc(NC(C)=O)c(N(Cc2ccccc2)Cc2ccccc2)c1=O |  | 0.29 |  |  | 25 | 58 | 15.2 | inhibition [17]: 90%; inhibition at 50 µM [13]: 66%; EC30 [11]: 14.1 µM; inhibition at 50 µM [8]: 72%
17 | 4.86 | CCCSc1nc(NC(C)=O)c(N(CCC)CCC)c(=O)n1CC |  | 0.53 |  |  |  | 56 | 22.3 | inhibition [17]: 72%; inhibition at 50 µM [13]: 60%; inhibition at 50 µM (Aorta [1]): 13%; inhibition at 50 µM [8]: 13%
18 | 23.8 | CCn1c(SCCOC)nc(NC(C)=O)c(N(CCOC)CCOC)c1=O | 2 | 0.77 | 81 |  | 2 | 37 | 12.3 | inhibition [10]: 91%
